Columns and labels:
Type in all cases: ADME, organism-based
Details in all cases: in vivo
[1] = Plasma concentration in Sprague-Dawley rat at 25 mg/kg, po administered as single dose and measured within few minutes by LC/MS/MS analysis
Method in brief: (§1)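 Male naïve Sprague–Dawley rats (n=3) received a single 25 mg kg−1 oral gavage dose in 5% ethanol/45% PEG 400/50% water. EDTA-K2 blood was sampled over 24 h post-dose. Plasma levels were measured by LC/MS/MS after acetonitrile protein precipitation, and parameters came from two-compartment analysis.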

[2] = Tmax in Sprague-Dawley rat at 25 mg/kg, po administered as single dose by LC/MS/MS analysis
Method in brief: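 Male naïve Sprague–Dawley rats (n = 3) received a single 25 mg kg−1 dose by oral gavage in 5% ethanol/45% PEG 400/50% water. EDTA-K2 blood was sampled over 24 h. Plasma levels were measured by LC/MS/MS after acetonitrile protein precipitation, and parameters came from two-compartment analysis.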

[3] = Cmax in Sprague-Dawley rat at 25 mg/kg, po administered as single dose by LC/MS/MS analysis; design: dose 25 mg/kg, route po; method in brief: as §1

SMILES: Cc1nc(-c2ccc3ccccc3c2)sc1-c1nnc(N[C@@H]2CCCC[C@H]2N)o1 (relative stereo)
- Cp [1]: 1000 ng/mL
- Tmax [2]: 3 h
- Cmax [3]: 9400 ng/mL

From ChEMBL document CHEMBL5329183, “Naphthylthiazoles: a class of broad-spectrum antifungals” (RSC Med Chem, 2023)
